The nature of assay [1]: viability loss of SR-BI-expressing CHO line – cell-based, CellTiter-Glo luminescence, 24 h, dry powder, set 2, cytotoxicity control for SR-BI HDL uptake inhibitor project, dose response (AID 588829). The note with it: ldlA[mSR-BI] CHO cells viability, CellTiter-Glo ATP luminescence, 24 h. The method in brief: (§1)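 Detection: CellTiter-Glo luminescence reporting cellular ATP | Assay system: ldlA[mSR-BI] cells | Timing: 24 h compound exposure at 37 °C, 10 min reagent incubation | Buffer or medium: Ham's F12 growth medium with 10% FCS | Doses: Compound series of 8 concentrations, delivered by pin transfer | Read-out basis: Viability IC50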
(In general: In ATP-based viability assays light output follows the ATP content of the culture.)

Assay [2] has as its system ldlA[mSR-BI] CHO cells viability, CellTiter-Glo ATP luminescence, 24 h. The description is as above. Summed up: as §1

One may read the IC50 as the concentration that gives 50% inhibition.

Each structure is given as a SMILES string. Calls of active or inactive are those of the source.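 How the source made its calls: active means compounds lowering the cell energy light signal whose fitted half-effect dose is at most twice the top tested dose; inconclusive means flat curve with a 30 to 70% drop, or poor fit; inactive means the rest.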

Turning to `CCNC(=O)N1CCc2cc(-c3csc(NC(=O)c4cc(OC)cc(OC)c4)n3)ccc21`, in assay [1] (at 35 µM (top of the series)), the activity change, negative = toxicity is 9.7% (inactive).

With `Cc1ccc2oc(-c3cccc(NC(=O)c4cc(-n5cnnc5)ccc4Cl)c3)nc2c1`, in assay [1] (at 35 µM (top of the series)), the activity change, negative = toxicity was -6.36% (inactive).

For the compound `COc1c(NC(=O)C(=O)c2ccc(OCCN3CCOCC3)c3ccccc23)cc(C(C)(C)C)cc1NS(C)(=O)=O`, the activity change, negative = toxicity in assay [1] (at 35 µM (top of the series)) was -4.11% (inactive).

Turning to `CC(=O)N1CCc2cc(-c3nc(NC(=O)c4cccc(OC(F)(F)F)c4)sc3C)ccc21`, in assay [1] (at 35 µM (top of the series)), the activity change, negative = toxicity is -14.1% (inactive).

As to `COc1cc(OC)cc(C(=O)Nc2nc(-c3ccc4c(c3)CCN4C(=O)CN(C)C)cs2)c1`, the activity change, negative = toxicity in assay [1] (at 35 µM (top of the series)) is 8.9% (inactive).

As for `C[C@@H]1CN([C@H](C)CO)C(=O)c2cc(NC(=O)Cc3cn(C)c4ccccc34)ccc2O[C@H]1CN(C)S(=O)(=O)c1ccc(Cl)cc1`, the activity change, negative = toxicity in assay [1] (at 35 µM (top of the series)) was 3.86% (inactive).

Regarding `CCCCCCC1CCC/C1=N\NC(N)=S` (stereo unspecified), in assay [2], the IC50 was 9.05 µM.

For the compound `CCC(=O)N1CC(C)(C)c2cc(-c3csc(NC(=O)c4cc(OC)cc(OC)c4)n3)ccc21`, the activity change, negative = toxicity in assay [1] (at 35 µM (top of the series)) is 1.55% (inactive).

Take `COc1cc(OC)cc(C(=O)Nc2nc(-c3ccc4c(c3)CCN4C(=O)OC(C)(C)C)cs2)c1`: the activity change, negative = toxicity in assay [1] (at 35 µM (top of the series)) was 12.9% (inactive).

For `CC1CCC/C=C/C2CC(O)CC2C(O)/C=C\C(=O)O1` (stereo unspecified), the activity change, negative = toxicity in assay [1] (at 35 µM (top of the series)) is -13.3% (inactive).

As to `CC(C)(Sc1cc(C(C)(C)C)c(O)c(C(C)(C)C)c1)Sc1cc(C(C)(C)C)c(O)c(C(C)(C)C)c1`, in assay [1] (at 35 µM (top of the series)), the activity change, negative = toxicity is 14.8% (inactive).

`COc1ccc(-c2cc(CC(=O)N(C3CCCCC3)C(C)C(=O)NC3CCCC3)no2)cc1OC` (stereo unspecified): the activity change, negative = toxicity in assay [1] (at 35 µM (top of the series)) is 13.9% (inactive).

On to `C[C@H](C(=O)NC1CCCC1)N(C(=O)Cn1nnc(-c2ccc3c(c2)OCO3)n1)C1CCCCC1`, for which the activity change, negative = toxicity in assay [1] (at 35 µM (top of the series)) was 11.2% (inactive).

With `CCC(=O)N1CCc2cc(-c3csc(NC(=O)c4cccc(OC)c4)n3)ccc21`, the activity change, negative = toxicity in assay [1] (at 35 µM (top of the series)) was 2.38% (inactive).

On to `C[C@@H]1CN([C@@H](C)CO)C(=O)Cc2cc(NC(=O)Nc3ccc(C(F)(F)F)cc3)ccc2O[C@@H]1CN(C)S(=O)(=O)c1ccc(Cl)cc1`, for which the activity change, negative = toxicity in assay [1] (at 30 µM (top of the series)) was -71.3% (inactive).

For `COCC(=O)N1CCc2cc(-c3csc(NC(=O)c4cc(OC)cc(OC)c4)n3)ccc21`, in assay [1] (at 35 µM (top of the series)), the activity change, negative = toxicity is 10.9% (inactive).

The values are drawn from PubChem BioAssay AID588829 (Broad Institute, 2011).
